The target of assay [1] is Tiam1 PDZ domain (wild-type) (Homo sapiens, UniProt Q13009). Nature of the assay: Equilibrium fluorescence anisotropy binding of dansylated peptides. In outline: (§1)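 Purified PDZ domains were titrated from a 1.5 mM stock into 1 μM N-terminally dansylated peptide at 25 °C in a stirred cuvette. Proteins were expressed in E. coli BL21(DE3), purified by Ni-chelate and size-exclusion chromatography, and His6-tag cleaved by TEV; Tiam2 is mouse residues 809–994; mutants made by site-directed mutagenesis. Anisotropy ex 340/em 550 nm, buffer-blank corrected. Kd from hyperbolic fit, mean of ≥3 independent runs; ΔG = RT ln Kd (298.15 K).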
Tiam1 PDZ domain (wild-type), sequence (Q13009 841-930 limits assumed): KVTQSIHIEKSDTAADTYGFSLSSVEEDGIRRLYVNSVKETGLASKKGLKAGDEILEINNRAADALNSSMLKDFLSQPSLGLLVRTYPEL

The target of the next assay is T1, Tiam2 PDZ domain (Mus musculus, UniProt Q6ZPF3).
T1 sequence (Q6ZPF3 908-997 limits assumed): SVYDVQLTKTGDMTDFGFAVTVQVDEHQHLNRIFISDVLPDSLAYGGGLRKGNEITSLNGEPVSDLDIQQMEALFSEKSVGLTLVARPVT
The description is as above. Summed up: as §1

The target in the next assay is Tiam1 PDZ L911M (Homo sapiens, UniProt Q13009, L911M). Nature of the assay: Fluorescence anisotropy binding, Tiam1 PDZ mutant. Summed up: as §1
Tiam1 PDZ L911M, sequence (Q13009 841-930 L911M limits assumed): as the sequence (Q13009 841-930 limits assumed) above, with L71M counted along it
The target in a further assay is Tiam1 PDZ K912E (Homo sapiens, UniProt Q13009, K912E). Nature of the assay: Fluorescence anisotropy binding, Tiam1 PDZ mutant. In outline:
as §1

The target of assay [2] is Tiam1 PDZ L911M/K912E (Mus musculus, UniProt Q60610, L911M/K912E, species not given). Description: Fluorescence anisotropy binding and double-mutant cycle, Tiam1 PDZ mutant. As to conditions: Tiam1 PDZ L911M/K912E; for Kd: fluorescence anisotropy, 25 °C. Summed up: (§2)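 Wild-type, single- and double-mutant Tiam1 PDZ (E. coli-expressed, tag-cleaved) were each titrated into 1 μM dansylated peptide at 25 °C. Anisotropy read at ex 340/em 550 nm; Kd from hyperbolic fit, ≥3 independent runs. ΔG = RT ln Kd at 298.15 K. Coupling energy ΔΔΔGint = (ΔGWT − ΔGM1) − (ΔGM2 − ΔGDM), with errors propagated by standard methods.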
Tiam1 PDZ L911M/K912E (Mus musculus, UniProt Q60610, L911M/K912E, species not given), sequence (Q60610 2-1591 L911M/K912E): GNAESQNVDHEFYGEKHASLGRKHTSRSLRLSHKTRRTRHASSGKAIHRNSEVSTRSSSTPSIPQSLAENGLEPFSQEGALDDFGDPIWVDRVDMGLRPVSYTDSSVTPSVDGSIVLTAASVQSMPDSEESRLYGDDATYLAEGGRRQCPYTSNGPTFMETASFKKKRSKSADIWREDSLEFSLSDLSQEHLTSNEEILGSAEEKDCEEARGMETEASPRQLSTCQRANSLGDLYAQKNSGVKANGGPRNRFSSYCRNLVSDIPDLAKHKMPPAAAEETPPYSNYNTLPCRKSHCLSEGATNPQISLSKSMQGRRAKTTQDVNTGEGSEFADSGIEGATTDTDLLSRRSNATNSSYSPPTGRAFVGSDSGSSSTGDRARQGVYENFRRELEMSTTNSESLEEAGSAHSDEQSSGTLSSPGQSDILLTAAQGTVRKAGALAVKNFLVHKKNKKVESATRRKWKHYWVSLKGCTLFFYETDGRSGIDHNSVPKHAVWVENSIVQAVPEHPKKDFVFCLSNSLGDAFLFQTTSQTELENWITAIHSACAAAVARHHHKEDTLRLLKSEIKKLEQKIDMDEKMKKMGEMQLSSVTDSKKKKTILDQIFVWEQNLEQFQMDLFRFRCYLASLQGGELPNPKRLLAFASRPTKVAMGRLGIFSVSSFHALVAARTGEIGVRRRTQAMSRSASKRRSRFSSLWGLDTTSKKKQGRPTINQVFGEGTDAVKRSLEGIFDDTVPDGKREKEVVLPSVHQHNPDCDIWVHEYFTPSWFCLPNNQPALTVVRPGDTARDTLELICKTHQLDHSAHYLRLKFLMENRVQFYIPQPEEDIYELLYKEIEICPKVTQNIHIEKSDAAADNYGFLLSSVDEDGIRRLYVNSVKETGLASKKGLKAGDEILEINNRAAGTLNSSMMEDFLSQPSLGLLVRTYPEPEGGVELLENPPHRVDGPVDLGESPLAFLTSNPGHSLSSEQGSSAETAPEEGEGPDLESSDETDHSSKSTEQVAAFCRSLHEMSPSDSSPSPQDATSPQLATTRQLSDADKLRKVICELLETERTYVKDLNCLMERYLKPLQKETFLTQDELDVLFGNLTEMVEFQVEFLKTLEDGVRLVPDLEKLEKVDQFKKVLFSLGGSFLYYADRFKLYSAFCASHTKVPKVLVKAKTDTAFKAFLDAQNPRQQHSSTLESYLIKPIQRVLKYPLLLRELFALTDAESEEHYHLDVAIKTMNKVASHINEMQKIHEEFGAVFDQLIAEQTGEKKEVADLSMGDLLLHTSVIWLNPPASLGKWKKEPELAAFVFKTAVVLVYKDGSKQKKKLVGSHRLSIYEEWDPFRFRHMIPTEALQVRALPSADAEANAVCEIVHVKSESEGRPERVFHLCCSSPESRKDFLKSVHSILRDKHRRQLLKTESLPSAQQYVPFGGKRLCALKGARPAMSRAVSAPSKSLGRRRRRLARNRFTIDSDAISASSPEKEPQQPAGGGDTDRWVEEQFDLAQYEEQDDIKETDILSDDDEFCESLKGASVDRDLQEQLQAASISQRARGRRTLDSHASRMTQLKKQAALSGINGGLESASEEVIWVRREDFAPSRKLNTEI

Assay [3] deals with Tiam1 PDZ L911M/K912E. The description is as above. The settings on record: for ΔΔGb: ΔGb(mutant) − ΔGb(wild-type), L911M/K912E. In outline: as §2
For the next assay, the target named is Tiam1 PDZ L915F (Homo sapiens, UniProt Q13009, L915F). Description: Fluorescence anisotropy binding, Tiam1 PDZ mutant. Summed up: as §1
Tiam1 PDZ L915F, sequence (Q13009 841-930 L915F limits assumed): as the sequence (Q13009 841-930 limits assumed) above, with L75F counted along it
A further assay concerns the target Tiam1 PDZ L920V (Homo sapiens, UniProt Q13009, L920V). Description: Fluorescence anisotropy binding, Tiam1 PDZ mutant. Summed up: as §1
For assay [4], the target named is Tiam1 PDZ L915F/L920V (Mus musculus, UniProt Q60610, L915F/L920V, species not given). Nature of the assay: Fluorescence anisotropy binding and double-mutant cycle, Tiam1 PDZ mutant. The settings on record: Tiam1 PDZ L915F/L920V; for Kd: fluorescence anisotropy, 25 °C. Summed up:
as §2

Assay [5] deals with Tiam1 PDZ L915F/L920V. Described as above. As to conditions: for ΔΔGb: ΔGb(mutant) − ΔGb(wild-type), L915F/L920V. Summed up:
as §2

The target in assay [6] is Tiam1 PDZ QM (L911M/K912E/L915F/L920V) (Homo sapiens, UniProt Q13009, K912E/L911M/L915F/L920V). Nature of the assay: Fluorescence anisotropy binding, Tiam1 PDZ quadruple mutant. As to conditions: for ΔGb: Tiam1 PDZ QM. In outline: as §1
Tiam1 PDZ QM (L911M/K912E/L915F/L920V) (Homo sapiens, UniProt Q13009, K912E/L911M/L915F/L920V), sequence (Q13009 841-930 L911M/K912E/L915F/L920V limits assumed): as the sequence (Q13009 841-930 limits assumed) above, with L71M, K72E, L75F, L80V counted along it
The test system of assay [7] is Tiam1 PDZ QM (L911M/K912E/L915F/L920V). The assay is described as above. As to conditions: for ΔΔGb: ΔGb(mutant) − ΔGb(wild-type), QM. Summed up:
as §1

Where two headings read alike, the source gives them in different places. Peptide text beside a SMILES is read from it. * marks the point of attachment. Dansyl = CN(C)c1cccc2c(S(=O)(=O)*)cccc12

Here are results for 9 compounds from article PMC3059893 (Biochemistry, 2011).

Tiam1 PDZ L920V, sequence (Q13009 841-930 L920V limits assumed): as the sequence (Q13009 841-930 limits assumed) above, with L80V counted along it
Tiam1 PDZ L915F/L920V (Mus musculus, UniProt Q60610, L915F/L920V, species not given), sequence (Q60610 2-1591 L915F/L920V): as the sequence (Q60610 2-1591 L911M/K912E) above, with M910L, E911K, L914F, L919V counted along it
Tiam1 PDZ K912E, sequence (Q13009 841-930 K912E limits assumed): as the sequence (Q13009 841-930 limits assumed) above, with K72E counted along it

As for `CC(C)[C@H](NC(=O)[C@H](Cc1ccc(O)cc1)NC(=O)[C@@H](NC(=O)[C@H](CCCNC(=N)N)NC(=O)[C@H](CCCCN)NC(=O)[C@H](C)NC(=O)[C@H](C)NC(=O)[C@H](Cc1ccc(O)cc1)NS(=O)(=O)c1cccc2c(N(C)C)cccc12)[C@@H](C)O)C(=O)O` [Tiam2 peptide 1 (Group I)] (Dansyl-YAAKRTYV-OH), the results for the Kd (in assay [1]; at Tiam2 PDZ domain) were greater than 250 µM and 77.6 ± 2.4 µM, respectively.
On the same counts, the results for `C[C@H](NC(=O)[C@H](Cc1c[nH]c2ccccc12)NC(=O)[C@H](Cc1ccc(O)cc1)NC(=O)[C@H](CCCCN)NC(=O)[C@H](CCC(=O)O)NC(=O)[C@H](C)NC(=O)[C@H](C)NC(=O)[C@H](Cc1ccc(O)cc1)NS(=O)(=O)c1cccc2c(N(C)C)cccc12)C(=O)O` [Tiam1 peptide 2 (Group I)] (Dansyl-YAAEKYWA-OH) are 90.3 ± 8.3 µM and 10.9 ± 0.4 µM.
On Tiam2 PDZ domain, `C[C@H](NC(=O)[C@H](Cc1ccc(O)cc1)NC(=O)[C@H](Cc1ccc(O)cc1)NC(=O)[C@H](CCC(=O)O)NC(=O)[C@H](CCCCN)NC(=O)[C@H](CCCNC(=N)N)NC(=O)[C@H](CO)NC(=O)[C@H](CO)NS(=O)(=O)c1cccc2c(N(C)C)cccc12)C(=O)O` [Model, reference compound] (Dansyl-SSRKEYYA-OH) displayed a Kd of 24.1 ± 7.1 µM.
With `CC[C@H](C)[C@H](NC(=O)[C@H](CC(C)C)NC(=O)[C@H](C)NC(=O)[C@H](C)NC(=O)[C@H](Cc1ccc(O)cc1)NS(=O)(=O)c1cccc2c(N(C)C)cccc12)C(=O)N[C@@H](Cc1c[nH]cn1)C(=O)N[C@@H](CCCCN)C(=O)N[C@@H](Cc1ccccc1)C(=O)O` [Tiam2 peptide 3 (Group II)] (Dansyl-YAALIHKF-OH), the Kd is greater than 250 µM in assay [1] and 28.7 ± 4.9 µM at Tiam2 PDZ domain.
On to `C[C@H](NC(=O)[C@H](CCCNC(=N)N)NC(=O)[C@H](Cc1ccc(O)cc1)NC(=O)[C@H](CCCNC(=N)N)NC(=O)[C@H](Cc1ccc(O)cc1)NC(=O)[C@H](C)NC(=O)[C@H](C)NC(=O)[C@H](Cc1ccc(O)cc1)NS(=O)(=O)c1cccc2c(N(C)C)cccc12)C(=O)O` [Tiam1 peptide 1 (Group I)] (Dansyl-YAAYRYRA-OH), for which the figures for the Kd (in assay [1]; at Tiam2 PDZ domain) were greater than 250 µM and 22.5 ± 1.1 µM, respectively.
Take `CC(C)[C@H](NC(=O)[C@H](Cc1ccc(O)cc1)NC(=O)[C@H](Cc1ccc(O)cc1)NC(=O)[C@H](CCC(=O)O)NC(=O)[C@H](CCCCN)NC(=O)[C@H](CC(=O)O)NC(=O)[C@H](CCCCN)NC(=O)[C@H](CC(N)=O)NS(=O)(=O)c1cccc2c(N(C)C)cccc12)C(=O)O` [Neurexin1] (Dansyl-NKDKEYYV-OH): the Kd was 5 ± 0.2 µM on Tiam2 PDZ domain; “bound very weakly” on Tiam1 PDZ L911M (Tiam1 PDZ L911M, fluorescence anisotropy, 25 °C); “bound very weakly” at Tiam1 PDZ K912E (Tiam1 PDZ K912E, fluorescence anisotropy, 25 °C); 270 ± 150 µM at Tiam1 PDZ L911M/K912E [2]; “too weak to allow for reliable measurement” at Tiam1 PDZ L915F (Tiam1 PDZ L915F, fluorescence anisotropy, 25 °C); “too weak to allow for reliable measurement” at Tiam1 PDZ L920V (Tiam1 PDZ L920V, fluorescence anisotropy, 25 °C). In addition, the figures for the Kd (at Tiam1 PDZ L915F/L920V [4]; in assay [6]) were 166 ± 12 µM and 46 ± 2 µM, respectively. The figures for the ΔGb (at Tiam1 PDZ L911M/K912E [2]; on Tiam1 PDZ L915F/L920V [4]; in assay [6]) were -4.90 ± 0.30 kcal/mol, -5.15 ± 0.07 kcal/mol and -5.91 ± 0.04 kcal/mol, respectively. Besides, the ΔΔGb in the assay on Tiam1 PDZ L911M/K912E [3] was -1.30 ± 0.30 kcal/mol; in the assay on Tiam1 PDZ L915F/L920V [5] it was -1.58 ± 0.10 kcal/mol; in assay [7], -2.30 ± 0.10 kcal/mol. Further, the “fold higher Kd than Tiam2 PDZ domain” value in assay [7] (QM vs Tiam2 PDZ) turned out to be 9 fold.
Turning to `C[C@H](NC(=O)[C@H](C)NC(=O)[C@H](Cc1ccc(O)cc1)NS(=O)(=O)c1cccc2c(N(C)C)cccc12)C(=O)N[C@@H](CCCCN)C(=O)N[C@@H](C)C(=O)N[C@@H](Cc1ccccc1)C(=O)N[C@@H](CCCNC(=N)N)C(=O)N[C@@H](Cc1ccccc1)C(=O)O` [Tiam1 peptide 3 (Group II)] (Dansyl-YAAKAFRF-OH), the Kd in assay [1] worked out at 200 ± 50 µM; on Tiam2 PDZ domain it was 7.7 ± 1.3 µM.
On to `C[C@H](NC(=O)[C@H](Cc1ccc(O)cc1)NC(=O)[C@H](Cc1ccccc1)NC(=O)[C@H](CCC(=O)O)NC(=O)[C@H](CCC(=O)O)NC(=O)[C@H](CCC(N)=O)NC(=O)[C@H](CCCCN)NC(=O)[C@@H](NS(=O)(=O)c1cccc2c(N(C)C)cccc12)[C@@H](C)O)C(=O)O` [Syndecan1] (Dansyl-TKQEEFYA-OH), for which the Kd on Tiam2 PDZ domain was determined as 200 ± 20 µM; at Tiam1 PDZ L911M, 34.7 ± 0.7 µM; at Tiam1 PDZ K912E, 140 ± 20 µM; on Tiam1 PDZ L911M/K912E [2], 211 ± 36 µM; at Tiam1 PDZ L915F it was 81 ± 7 µM; on Tiam1 PDZ L920V, 46 ± 3 µM. The Kd turned out to be 250 ± 20 µM at Tiam1 PDZ L915F/L920V [4] and 122 ± 8 µM in assay [6]. Also, the ΔGb is -6.08 ± 0.01 kcal/mol at Tiam1 PDZ L911M (Tiam1 PDZ L911M); -5.25 ± 0.08 kcal/mol on Tiam1 PDZ K912E (Tiam1 PDZ K912E); -5.00 ± 0.10 kcal/mol at Tiam1 PDZ L911M/K912E [2]; -5.58 ± 0.05 kcal/mol on Tiam1 PDZ L915F (Tiam1 PDZ L915F); -5.92 ± 0.03 kcal/mol on Tiam1 PDZ L920V (Tiam1 PDZ L920V); -4.91 ± 0.08 kcal/mol on Tiam1 PDZ L915F/L920V [4]. The compound further came in with a ΔGb in assay [6] of -5.33 ± 0.04 kcal/mol. For the same compound, the ΔΔGb came out at 0.15 ± 0.02 kcal/mol at Tiam1 PDZ L911M (ΔGb(mutant) − ΔGb(wild-type), L911M); 0.98 ± 0.09 kcal/mol at Tiam1 PDZ K912E (ΔGb(mutant) − ΔGb(wild-type), K912E); 1.20 ± 0.10 kcal/mol in the assay with Tiam1 PDZ L911M/K912E [3]; 0.65 ± 0.06 kcal/mol at Tiam1 PDZ L915F (ΔGb(mutant) − ΔGb(wild-type), L915F); 0.31 ± 0.04 kcal/mol on Tiam1 PDZ L920V (ΔGb(mutant) − ΔGb(wild-type), L920V); 1.32 ± 0.09 kcal/mol in the assay on Tiam1 PDZ L915F/L920V [5]. The compound further gave a ΔΔGb in assay [7] of 0.89 ± 0.04 kcal/mol. Also, the “ΔΔΔGint (pair-wise coupling free energy)” value in the assay on Tiam1 PDZ L911M/K912E [3] (double-mutant cycle L911/K912 (S-2 pocket)) was determined as 0.07 ± 0.13 kcal/mol; in the assay with Tiam1 PDZ L915F/L920V [5] (double-mutant cycle L915/L920 (S0 pocket)) it was 0.36 ± 0.13 kcal/mol. The Σ singles in the assay with Tiam1 PDZ L911M/K912E [3] (sum of ΔΔGb of single mutants L911M and K912E) is 1.13 ± 0.09 kcal/mol; with Tiam1 PDZ L915F/L920V [5] (sum of ΔΔGb of single mutants L915F and L920V) it was 0.96 ± 0.07 kcal/mol. Also, the “fold lower Kd than Tiam2 PDZ domain” value in assay [7] (QM vs Tiam2 PDZ) was determined as 1.6 fold.
As to `C[C@H](NC(=O)[C@H](C)NC(=O)[C@H](Cc1ccc(O)cc1)NS(=O)(=O)c1cccc2c(N(C)C)cccc12)C(=O)NCC(=O)N[C@@H](CCCNC(=N)N)C(=O)N[C@@H](CCCCN)C(=O)N[C@@H](Cc1c[nH]cn1)C(=O)N[C@@H](Cc1ccccc1)C(=O)O` [Tiam2 peptide 2 (Group II)] (Dansyl-YAAGRKHF-OH), the values for the Kd (in assay [1]; at Tiam2 PDZ domain) were greater than 250 µM and 9.9 ± 2.2 µM, respectively.
